Screening results as filed in PubChem.
UPR CHOP act: activators of apoptotic arm of unfolded protein response (CHOP) | CHO-CHOP luciferase reporter, UPR activation, luminescence; percent of tunicamycin response over DMSO baseline | activation, % at 10 µM | hit rate 0.34% among 330,000 | AID 449763;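 active = at 10 µM dose, activation of 40% or more, normalized to positive control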
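Dosing – one dose, 10 µM in 0.5% DMSO · System – CHO-CHOP cells, stable luciferase reporter of PERK-eIF2a-CHOP signalling · Input – 500 cells/well · Control set – tunicamycin 10 µg/mL final as positive, DMSO-only wells as negative · Timing – 6 h compound treatment, 37 °C · Measure – % activation vs tunicamycin · Technique – luminescence read with Steady-Glo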
XBP1 UPR activ: activators of adaptive arm of unfolded protein response (XBP1); AID 463104; activation, % at 20 µM; CHO-XBP1 luciferase reporter, IRE1-XBP1 UPR activation, luminescence; percent of tunicamycin response, DMSO as zero; hit rate 0.33% among 330,000;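 active = versus positive control, 20 µM dose yields 30% or more activation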
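Assay system: CHO-XBP1 luciferase reporter cells; Schedule: 6 h treatment, 37 °C; Detection: glow luminescence from Steady-Glo reagent; Benchmarks: high control tunicamycin 10 µg/mL final, low control DMSO vehicle only.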
Bfl-1 A1 inh: inhibitors of the anti-apoptotic protein A1, read as caspase activation; MEF A1-2A-BIM cells, Caspase-Glo 3/7 luminescence, 3 h; percent of clofoctol response, vehicle zero; caspase activation, % (concentration not given with the values); hit rate 0.066% among 330,000; AID 2462;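 active = over half of replicate activation scores above 10%, or exactly half above 10 with the replicate mean above 10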
CHOP inh: inhibitors of CHOP induction in ER stress response; CHO-K1 CHOP-promoter luciferase, tunicamycin-induced, 15-18 h; inhibition, % at 10 µM; hit rate 3.8% among 220,000;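 active = compounds that reduced the stress-induced luciferase reporter signal by more than about 70% of percent inhibition, limit read from the data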
A number is an active result; i = inactive; nt = no result shown. This excerpt belongs to a sample that is enriched for hits.

SMILES	UPR CHOP act	XBP1 UPR activ	Bfl-1 A1 inh	CHOP inh
COc1cccc(/C=N/NC(=O)CCn2c3ccccc3c3ccccc32)c1	i	i	i	89
COc1ccc(-c2[nH]n(-c3ccc([N+](=O)[O-])cc3)c(=O)c2C=NCc2ccncc2)cc1	i	i	i	85
Cc1cc(C)c(C#N)c(N2CCN(CCOc3ccc(Cl)cc3)CC2)n1	i	i	i	75
O=C(/C=C/c1ccccc1)NC(NC(=S)Nc1ccc(Cl)cc1Cl)C(Cl)(Cl)Cl (stereo not drawn)	i	i	i	80.9
Nc1c(Cl)c(Cl)nc(C(=O)OCC(=O)NC2CCCCC2)c1Cl	i	i	i	nt
O=C(c1ccc(Cl)cc1)C1CCN(CC(=O)N2CCCCC2)CC1	i	i	i	nt
CCOC(=O)c1cc(C(=O)OCC)c2cc(Br)ccc2n1	i	i	i	88
Cc1cccc(N=C2NN=C(c3c(C)[nH]c4ccccc34)CS2)c1	i	i	i	72
O=C1c2ccccc2C2=Nc3ccccc3SC(c3cccc(F)c3)C12 (stereo not drawn)	i	i	i	74
Cc1ccc(SCC(=O)NC(=O)NCc2ccccc2)c(C)c1	i	i	i	81
CCOC(=O)N1CCN(C(=O)C2CC(=O)N(c3ccc(C)cc3)C2)CC1 (stereo not drawn)	i	i	i	nt
Cc1ccc(N(Cc2cc(=O)[nH]c3ccccc23)C(=O)c2ccco2)cc1	i	i	i	72
COCCn1c(SCC(=O)Nc2ccc(OC)cc2)nc2c(oc3ccccc32)c1=O	i	i	i	i
O=C(CSc1nc2sc3c(c2c(=O)n1-c1ccccc1)CCCC3)N/N=C/c1ccccc1C(=O)O	i	i	i	nt
Cc1ccc(C)c(NC(=O)COC(=O)c2cc3ccccc3oc2=O)c1	i	i	i	nt
COc1ccccc1NS(=O)(=O)c1cc([N+](=O)[O-])ccc1N/N=C/c1c(C)[nH]c2ccccc12	i	i	i	84
O=C(NC(=S)Nc1nc(-c2ccc(Br)cc2)cs1)c1ccco1	i	i	i	84
CC1(C)CC(=O)C2=C(C1)NC(=O)CC2c1cc(F)ccc1F (stereo not drawn)	i	i	i	i
CCc1ccc(-n2c(=S)sc3c(=O)n(-c4ccccc4)c(SCC(=O)O)nc32)cc1	i	i	i	nt
CCCCN(C(=O)C(C)(C)Oc1ccc(Cl)cc1)c1c(N)n(CCC)c(=O)[nH]c1=O	i	i	i	nt
CC1(C)CC(=O)c2cnc(N3CCN(c4ccccc4)CC3)nc2C1	i	i	i	87
Cc1onc(-c2c(F)cccc2Cl)c1C(=O)N1CCCCC1	i	i	i	nt
Cc1cc(=O)cc(C)n1-c1ccccc1Br	i	i	i	nt
CCN1/C(=C2/SC(=S)NC2=O)Sc2ccccc21	i	i	i	i
Cc1ccc(C(C)C)c(OCC(=O)OCc2c(C)noc2C)c1	i	i	i	83
SMILES	UPR CHOP act	XBP1 UPR activ	Bfl-1 A1 inh	CHOP inh
O=C(COc1ccc(C(F)(F)F)cc1[N+](=O)[O-])Nc1cccc(C(F)(F)F)c1	i	i	i	i
COc1cc(/C=C/c2noc(-c3ccccc3O)n2)cc(OC)c1OC	i	i	i	i
CNS(=O)(=O)c1cccc(C(=O)OCC(=O)/C=C2/N(C)c3ccccc3C2(C)C)c1	i	i	i	73
COc1ccccc1N(C(=O)CCl)c1cn(C(C)=O)c2ccccc12	i	i	i	i
Cc1ccc(NC(=O)CSc2ccc(-c3ccco3)nn2)cc1	i	i	i	74
CSc1ccc(CN(C)Cc2nc3cc(C(F)(F)F)ccc3c(=O)[nH]2)cc1	i	i	i	71
CCOc1ccc(-n2c(SCC(=O)Nc3ccccc3CC)nc3n[nH]c(C)c3c2=N)cc1	i	i	i	i
Cc1cc(=O)[nH]c(SCC(=O)N2CCN(C(c3ccccc3)c3ccccc3)CC2)n1	i	i	i	74
CCCn1ncc(CN2CCC(n3nccc3NC(=O)c3ccccc3Cl)CC2)c1C	i	i	i	nt
CCN(Cc1nc(-c2ccc(OC)cc2)no1)C(=O)c1ccoc1C	i	i	i	nt
COC(=O)c1c(-c2ccc(C)cc2)csc1NC(=O)Cc1ccc(OC)c(OC)c1	nt	nt	nt	i
Cc1cc(OCCOc2cccc3cccnc23)cc(C)c1Cl	i	i	i	75
Cc1ccccc1C(=O)O/N=C(\N)c1ccccc1	i	i	i	nt
